# Reference: ChEMBL document CHEMBL3994637, “Broad spectrum anti-infective properties of benzisothiazolones and the parallels in their anti-bacterial and anti-fungal effects” (Bioorg Med Chem Lett, 2017)
# Legend:
# Assay type in all cases: functional
# Pseudomonas aeruginosa = test: Antibacterial activity against Pseudomonas aeruginosa ATCC BAA-427 by broth microdilution method
# In short: (§1)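 Bacteria were tested by the NCCLS method in Mueller Hinton broth, with gentamicin and norfloxacin as reference drugs.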
# Staphylococcus aureus [1] = test: Antibacterial activity against methicillin-resistant Staphylococcus aureus ATCC 700699 by broth microdilution method; conditions: Mu50
# Klebsiella pneumoniae = test: Antibacterial activity against Klebsiella pneumoniae ATCC 27736 by broth microdilution method; in short: as §1
# Staphylococcus aureus [2] = test: Antibacterial activity against Staphylococcus aureus ATCC 29213 by broth microdilution method
# Escherichia coli = test: Antibacterial activity against Escherichia coli ATCC 9637 by broth microdilution method; conditions: W; in short: as §1
# Staphylococcus aureus [3] = test: Antibacterial activity against Staphylococcus aureus ATCC 25923 by broth microdilution method
# Aspergillus fumigatus = test: Anti-fungal activity against Aspergillus fumigatus after 48 hrs by broth microdilution method
# Cryptococcus neoformans = test: Anti-fungal activity against Cryptococcus neoformans after 48 hrs by broth microdilution method
# Candida albicans = test: Anti-fungal activity against Candida albicans after 48 hrs by broth microdilution method
# [4] = tested on: Trichophyton mentagrophytes; test: Anti-fungal activity against Trichophyton mentagrophytes after 48 hrs by broth microdilution method
# Sporothrix schenckii = test: Anti-fungal activity against Sporothrix schenckii after 48 hrs by broth microdilution method
# Candida parapsilosis = test: Anti-fungal activity against Candida parapsilosis ATCC 22019 after 48 hrs by broth microdilution method; conditions: Lodderomyces parapsilosis, ATCC 22019, 48 h
# Plasmodium falciparum = test: Antimalarial activity against chloroquine-sensitive Plasmodium falciparum 3D7 after 72 hrs by SYBR Green-1 staining based fluorescence assay; conditions: 3D7, 72 h
Compound,MIC (Pseudomonas aeruginosa) [µg/mL],MIC (Staphylococcus aureus [1]) [µg/mL],MIC (Klebsiella pneumoniae) [µg/mL],MIC (Staphylococcus aureus [2]) [µg/mL],MIC (Escherichia coli) [µg/mL],MIC (Staphylococcus aureus [3]) [µg/mL],MIC (Aspergillus fumigatus) [µg/mL],IC50 (Pseudomonas aeruginosa) [µg/mL],IC50 (Cryptococcus neoformans) [µg/mL],MIC (Cryptococcus neoformans) [µg/mL],MIC (Candida albicans) [µg/mL],MIC [4] [µg/mL],IC50 (Staphylococcus aureus [1]) [µg/mL],IC50 (Sporothrix schenckii) [µg/mL],MIC (Sporothrix schenckii) [µg/mL],IC50 (Klebsiella pneumoniae) [µg/mL],IC50 (Staphylococcus aureus [2]) [µg/mL],MIC (Candida parapsilosis) [µg/mL],IC50 (Escherichia coli) [µg/mL],IC50 (Plasmodium falciparum) [nM],other results
GENTAMICIN,> 50,> 50,0.78,0.78,6.25,6.25,–,–,–,–,–,–,–,–,–,–,–,–,–,–,–
CC(=O)Nc1ccccc1-n1sc2ccccc2c1=O,> 50,> 50,> 50,> 50,> 50,> 50,> 50,> 50,> 50,> 50,> 50,> 50,> 50,> 50,> 50,> 50,> 50,> 50,> 50,> 2000,IC50 (Aspergillus fumigatus): > 50 µg/mL; IC50 (Candida albicans): > 50 µg/mL; IC50 [4]: > 50 µg/mL; IC50 (Candida parapsilosis): > 50 µg/mL; IC50 (Staphylococcus aureus [3]): > 50 µg/mL
CCn1cc(C(=O)O)c(=O)c2cc(F)c(N3CCNCC3)cc21 [NORFLOXACIN],> 50,> 50,0.78,0.78,0.39,0.39,–,–,–,–,–,–,–,–,–,–,–,–,–,–,–
COC(=O)[C@H](C)n1sc2ccccc2c1=O,> 50,0.87,> 50,8.4,> 50,3,25,> 50,1.4,2,2.7,12,0.84,2.9,12.2,> 50,6.4,12.5,> 50,> 2000,IC50 (Candida albicans): 1.9 µg/mL; IC50 [4]: 11.4 µg/mL; IC50 (Staphylococcus aureus [3]): 2 µg/mL
CC[C@H](C)[C@@H](C(=O)OC)n1sc2ccccc2c1=O,> 50,0.89,> 50,4.3,> 50,4.2,12.5,> 50,7.3,8.3,2.5,> 50,0.43,4.7,18.2,> 50,2.1,4.5,> 50,> 2000,IC50 (Candida albicans): 1.6 µg/mL; IC50 [4]: > 50 µg/mL; IC50 (Candida parapsilosis): 3.1 µg/mL; IC50 (Staphylococcus aureus [3]): 2 µg/mL
O=c1c2ccccc2sn1C1CCCCC1,> 50,2.5,> 50,7.1,> 50,9.8,3.7,> 50,1,1.3,0.5,1,1,0.4,0.6,> 50,4.6,0.9,> 50,> 2000,IC50 (Aspergillus fumigatus): 0.4 µg/mL; IC50 [4]: 0.7 µg/mL; IC50 (Candida parapsilosis): 0.7 µg/mL; IC50 (Staphylococcus aureus [3]): 6.8 µg/mL
CC(Cn1sc2ccccc2c1=O)n1sc2ccccc2c1=O (configuration not stated),> 50,2.6,> 50,4.1,> 50,12.4,12.5,> 50,1.61,1.67,3.1,4.3,1.5,3.7,6.6,> 50,2,> 50,> 50,> 2000,IC50 (Candida albicans): 2.2 µg/mL; IC50 (Candida parapsilosis): > 50 µg/mL; IC50 (Staphylococcus aureus [3]): 6.1 µg/mL
COC(=O)[C@H](c1ccccc1)n1sc2ccccc2c1=O,> 50,4.2,> 50,18.7,> 50,1.5,> 50,> 50,> 50,> 50,> 50,> 50,2.6,> 50,> 50,> 50,13.5,> 50,> 50,> 2000,IC50 (Aspergillus fumigatus): > 50 µg/mL; IC50 (Candida albicans): > 50 µg/mL; IC50 [4]: > 50 µg/mL; IC50 (Candida parapsilosis): > 50 µg/mL; IC50 (Staphylococcus aureus [3]): 1.1 µg/mL
C[C@@H]1[C@H](O)[C@@H](C)/C=C/C=C/C=C/C=C/C=C/C=C/C=C/[C@H](O[C@@H]2O[C@H](C)[C@@H](O)[C@H](N)[C@@H]2O)C[C@@H]2O[C@](O)(C[C@@H](O)C[C@@H](O)[C@H](O)CC[C@@H](O)C[C@@H](O)CC(=O)O[C@H]1C)C[C@H](O)[C@H]2C(=O)O [AMPHOTERICIN B],–,–,–,–,–,–,0.5,–,–,0.125,0.016,0.25,–,–,0.25,–,–,0.016,–,–,–
